Measurements pooled from the literature.
Protocols differ between the studies behind these lines.
Target: Mitogen-activated protein kinase kinase kinase kinase 3 (MAP4K3, Homo sapiens, UniProt Q8IVH8)
Tested at: 1 µM
One construct used (Q8IVH8 1-894): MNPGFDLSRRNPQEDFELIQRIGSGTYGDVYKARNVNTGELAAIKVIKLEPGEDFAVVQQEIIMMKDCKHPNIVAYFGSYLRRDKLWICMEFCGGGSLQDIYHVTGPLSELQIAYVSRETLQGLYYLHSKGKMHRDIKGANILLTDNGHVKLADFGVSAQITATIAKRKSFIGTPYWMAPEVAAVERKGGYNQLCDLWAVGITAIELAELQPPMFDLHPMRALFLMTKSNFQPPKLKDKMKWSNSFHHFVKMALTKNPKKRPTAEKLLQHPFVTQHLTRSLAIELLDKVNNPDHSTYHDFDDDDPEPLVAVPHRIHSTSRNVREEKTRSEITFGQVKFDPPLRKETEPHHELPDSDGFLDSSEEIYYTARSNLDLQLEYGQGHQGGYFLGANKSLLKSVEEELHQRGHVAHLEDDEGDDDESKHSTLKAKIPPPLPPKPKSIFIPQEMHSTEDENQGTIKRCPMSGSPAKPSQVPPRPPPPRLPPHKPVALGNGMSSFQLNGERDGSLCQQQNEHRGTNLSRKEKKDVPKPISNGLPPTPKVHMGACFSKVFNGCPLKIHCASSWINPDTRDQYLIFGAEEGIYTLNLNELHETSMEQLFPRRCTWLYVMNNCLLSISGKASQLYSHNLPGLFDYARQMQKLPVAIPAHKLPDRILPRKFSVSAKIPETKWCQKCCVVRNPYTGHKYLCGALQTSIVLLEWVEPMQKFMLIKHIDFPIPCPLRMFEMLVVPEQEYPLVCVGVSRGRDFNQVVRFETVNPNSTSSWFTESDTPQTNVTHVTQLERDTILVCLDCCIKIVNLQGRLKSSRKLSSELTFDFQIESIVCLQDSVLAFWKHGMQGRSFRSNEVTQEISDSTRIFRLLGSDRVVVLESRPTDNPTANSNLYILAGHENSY

Structure (SMILES) | effect on | technique | remaining binding [%]
CN(C)c1nccc(-c2cnn3ncccc23)n1 | binding | – | 100
Cc1c(C(=O)O)cc(-c2ccc(C3CCNCC3)cc2)c2ccc(-c3ccc(C(F)(F)F)cc3)cc12 | binding | competition with immobilised ligand | 100
CCN1CCN(Cc2ccc(C(=O)Nc3ccc(C)c(Oc4ccc5c(c4)CC(=O)N5)c3)cc2C(F)(F)F)CC1 | binding | competition with immobilised ligand | 76
N[C@H]1CCN(c2nccc(-c3cnn4ncccc34)n2)C1 | binding | – | 100
O=C(Nc1cccnn1)N1CCC(=Cc2cccc(Oc3ccc(C(F)(F)F)cn3)c2)CC1 | cell-free assay | competition with immobilised ligand | 100
F[C@@H]1CCN(c2nccc(-c3cnn4ncccc34)n2)C1 | binding | – | 100
Cc1cnc(Nc2ccc(C(=O)N3CCC(N4CCCC4)CC3)cc2)nc1-c1cc2ccccc2s1 | binding | competition with immobilised ligand | 50
COc1cnc(Nc2cccc(S(N)(=O)=O)c2)nc1N1CCN(c2ccccc2)C(=O)C1 | binding | competition with immobilised ligand | 95
CCS(=O)(=O)c1cc2cc(C[C@@](O)(CC(C)(C)c3ccc(F)cc3C(N)=O)C(F)(F)F)[nH]c2cn1 | cell-free assay | competition with immobilised ligand | 82
O=C(Nc1c[nH]nc1C(=O)NC1CCNCC1)c1cc(F)cc(F)c1 | binding | competition with immobilised ligand | 74
CC(C)(O)c1cncc(-c2nc3ccc(F)cc3n2C2CC2)c1 | cell-free assay | competition with immobilised ligand | 100
O=C(NCCCN1CCOCC1)c1ccc(Nc2ncc(Cl)c(-c3ccc(Cl)s3)n2)cc1 | binding | competition with immobilised ligand | 38
Nc1ncc2c(n1)-c1c([nH]c3ccc(C#CC4CC4)cc13)CCCC2 | binding | competition with immobilised ligand | 87
C[C@H]1CCN(c2nccc(-c3cnn4ncccc34)n2)C1 | binding | – | 100
O=C(NCCCN1CCOCC1)c1ccc(Nc2nccc(-c3cc4ccccc4s3)n2)cc1 | binding | competition with immobilised ligand | 65
Cc1cnn2ncc(-c3ccnc(N(C)C)n3)c2c1 | binding | – | 100
CC1=C(C#N)[C@@H](c2ccc3[nH]nc(C)c3c2)C(C#N)=C(c2ccc(Cl)cc2)N1 | cell-free assay | competition with immobilised ligand | 100
CNC(=O)[C@@H]1CC[C@@H](n2c(-c3ccc4cnccc4c3)nc3ccc(C(=O)NCc4cccc(C(N)=O)c4)cc32)C1 | binding | competition with immobilised ligand | 100
CN(c1nccc(-c2cnn3ncccc23)n1)C1CC1 | binding | – | 100
Nc1cnc(N2CCc3cc(S(=O)(=O)Nc4c(F)cc(Cl)cc4F)cc(N4CCCC4=O)c32)nc1 | cell-free assay | competition with immobilised ligand | 93
